Read-outs that look alike come from different tables or passages of the source. Blank lines part the entries; values can stand above or below the molecule they belong to.
Key:
[1] = assay type: in vivo, human; conditions: metabolite; for t½: mean (SD); for Tmax: median (minimum, maximum)
How it was run: (§1)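 Randomized two-sequence crossover in healthy adults, ≥10-day washout. Single oral 4-mg rosiglitazone was given alone on day 1, or on day 3 of the test compound regimen (1250 mg loading dose on day 1, then 750 mg once daily for 7 more days), after a 10-h fast. K2EDTA blood was drawn predose to 120 h and plasma stored at ~−70°C. LC-MS/MS, LLOQ 0.500 ng/mL. GMR (90%CI) came from a linear mixed effect model.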

[2] = assay type: in vivo, human; conditions: for AUC / AUC_%Extrap_obs: geometric mean (CV%)
How it was run: as §1

[3] = Safety and tolerability in phase 1 study; assay type: in vivo, human
How it was run: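 Healthy adults in a two-period crossover: single oral 4-mg rosiglitazone alone, and the test compound (1250 mg on day 1, 750 mg daily for 7 days) with rosiglitazone on day 3. Dosing was fasted. Adverse events were recorded from informed consent until 14 days after the last dose and graded by intensity.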

[4] = tested on: Candida and Aspergillus species clinical isolates; conditions: cited from earlier work
CYP2C8 [5] = conditions: inhibition of CYP2C8‐mediated N‐desethyl‐amodiaquine activity; ref Wring SA, Park SM, unpublished data on file; cited from earlier work
[6] = phase 1 drug‐drug interaction study; cited from earlier work
CYP2C8 [7] = experiment: In vitro CYP2C8 inhibition; assay type: in vitro ADME
[8] = cited from earlier work
Candida species = conditions: in vivo murine models for invasive fungal infections with Candida species; cited from earlier work
[9] = Phase 1 study: plasma PK of SCY‐078 after loading dose and repeat daily doses; assay type: in vivo, human
How it was run: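 Healthy adults fasted 10 h, then took the oral test compound: 1250-mg loading dose on day 1, then 750 mg once daily for 7 more days. Blood was drawn predose and 0.5–24 h on day 1, predose and 0.5–16 h on day 3, and as troughs before dosing on days 4–8. K2EDTA plasma was centrifuged at 2000 g and stored at ~−70°C. Validated LC-MS/MS, LLOQ 5.00 ng/mL.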

other CYP isoforms = conditions: ref Wring SA, Park SM, unpublished data on file; cited from earlier work
[10] = rosiglitazone 4 mg + SCY‐078 750 mg, day 3, n = 17, geometric mean (CV%)
[11] = rosiglitazone 4 mg + SCY‐078 750 mg, day 3, n = 17
[12] = rosiglitazone 4 mg alone, day 1, n = 17, geometric mean (CV%)
[13] = rosiglitazone 4 mg alone, day 1, n = 17
[14] = both, human, plasma, oral, 4 mg
[15] = all treatments pooled, 24 subjects
[16] = both, human, plasma, po, 1250 mg

AUC ([1]; 0 to infinity, rosiglitazone 4 mg + SCY‐078 750 mg, day 3, n = 17, geometric mean (CV%)): 2260 (15.5) μg·hr/mL
AUC0‐24h GMR rosiglitazone + SCY‐078 vs rosiglitazone alone ([1]; geometric mean ratio (90%CI)): 0.97 (0.89‐1.06)
AUC0‐last GMR rosiglitazone + SCY‐078 vs rosiglitazone alone ([1]; geometric mean ratio (90%CI)): 1.03 (0.95‐1.12)
AUC GMR rosiglitazone + SCY‐078 vs rosiglitazone alone ([1]; geometric mean ratio (90%CI)): 1.03 (0.95‐1.12)
Cmax GMR rosiglitazone + SCY‐078 vs rosiglitazone alone ([1]; geometric mean ratio (90%CI)): 0.97 (0.88‐1.07)
AUC0‐24h [1, 10]: 1.31 µg·h/mL
AUC0‐last [1, 10]: 2.24 µg·h/mL
AUC_%Extrap_obs [1, 10]: 0.90 (45.6) %
Cmax [1, 10]: 70.4 (16.4) ng/mL
t½ [1, 11]: 15.2 (2.3) h
Tmax [1, 11]: 8.0 (6.0, 16.0) h
AUC0‐24h [1, 12]: 1.34 µg·h/mL
AUC0‐last [1, 12]: 2.17 µg·h/mL
AUC_%Extrap_obs [1, 12]: 0.91 (52.4) %
Cmax [1, 12]: 72.8 (17.6) ng/mL
t½ [1, 13]: 14.5 (2.4) h
Tmax [1, 13]: 6.0 (4.0, 12.0) h
Compound: O=C1NC(=O)C(Cc2ccc(OCCNc3ccccn3)cc2)S1 (stereo not shown) [N‐Desmethylrosiglitazone, N‐desmethylrosiglitazone]

Compound: CN(CCOc1ccc(CC2SC(=O)NC2=O)cc1)c1ccccn1 (stereo not shown) [Rosiglitazone, rosiglitazone]
Cmax [2, 14]: 295 ng/mL
Tmax [2, 14]: 0.5 h
half-life [2, 14]: 3.7 h
AUC ([2]; both, human, plasma, oral, AUC0‐24h, rosiglitazone 4 mg + SCY‐078 750 mg, day 3, n = 17): 1420 µg·h/mL
AUC ([2]; both, human, plasma, oral, AUC0‐last, rosiglitazone 4 mg + SCY‐078 750 mg, day 3, n = 17): 1440 µg·h/mL
AUC0‐24h GMR rosiglitazone + SCY‐078 vs rosiglitazone alone ([2]; geometric mean ratio (90%CI)): 0.98 (0.89‐1.08)
AUC0‐last GMR rosiglitazone + SCY‐078 vs rosiglitazone alone ([2]; geometric mean ratio (90%CI)): 0.99 (0.90‐1.10)
AUC GMR rosiglitazone + SCY‐078 vs rosiglitazone alone ([2]; geometric mean ratio (90%CI)): 0.99 (0.90‐1.10)
Cmax GMR rosiglitazone + SCY‐078 vs rosiglitazone alone ([2]; geometric mean ratio (90%CI)): 0.80 (0.70‐0.90)
AUC_%Extrap_obs [2, 11]: 0.71 (62.2) %
AUC_%Extrap_obs [2, 13]: 0.58 (74.3) %
treatment‐emergent AE: diarrhea ([3]; all treatments pooled (rosiglitazone alone and with SCY‐078), 24 subjects): 58.3%
serious AEs and deaths [3, 15]: no serious AEs
treatment‐emergent AE: abdominal pain [3, 15]: 41.7%
treatment‐emergent AE: contact dermatitis [3, 15]: 8.3%
treatment‐emergent AE: dizziness [3, 15]: 8.3%
treatment‐emergent AE: headache [3, 15]: 16.7%
treatment‐emergent AE: menstruation irregularity [3, 15]: 12.5%
treatment‐emergent AE: nausea [3, 15]: 41.7%
treatment‐emergent AE: somnolence [3, 15]: 8.3%
treatment‐emergent AE: vomiting [3, 15]: 25%
tolerability ([3]; rosiglitazone in the presence and absence of repeat doses of SCY‐078, healthy subjects): generally well tolerated

Compound: CC(C)[C@@H](C)[C@@]1(C)CC[C@]2(C)[C@H]3CC[C@@H]4[C@@]5(COC[C@@]4(C)[C@@H](OC[C@](C)(N)C(C)(C)C)[C@H](n4ncnc4-c4ccncc4)C5)C3=CC[C@@]2(C)[C@@H]1C(=O)O [SCY‐078]
in vitro activity against Candida and Aspergillus species clinical isolates [4]: potent in vitro activity
activity against azole‐resistant, most echinocandin‐resistant, and multidrug‐resistant strains of Candida species ([4]; in vitro): retained activity
IC50 (CYP2C8 [5]): ~300 nM
interaction with tacrolimus [6]: no clinically relevant interaction
unbound concentration in plasma as % of the CYP2C8 IC50 (CYP2C8 [7]; day 3 Cmax, based on 99.7% binding to plasma proteins): ~3%
plasma Cmax exceeds the in vitro CYP2C8 IC50 (CYP2C8 [7]; day 3 total Cmax vs IC50): approximately 4 fold
binding to plasma proteins [8]: 99.7%
efficacy target exposure (Candida species): 11.2 μg·h^2/mL
Tmax ([9]; both, human, plasma, oral): 6 h
AUC [9, 16]: 11.6 µg·h/mL
Tmax [9, 16]: 6 h
concentration at 24 h [9, 16]: 294 ng/mL
Cmax ([9]; both, human, plasma, po, 1250 mg, Cmax, day 1, oral 1250‐mg loading dose, fasted, geometric mean (CV%)): 783 ng/mL
maximum concentration in plasma ([9]; day 3, once‐daily oral regimen, molar equivalent of ∼0.93 μg/mL): 1.28 µM
absorption ([9]; following the loading dose and repeated daily doses): well absorbed
IC50 values for other CYP isoforms, fold higher than CYP2C8 (other CYP isoforms): > 5 fold

From article PMC6175093 (Journal of Clinical Pharmacology, 2018)
